{
  "source": "paper PMC11249109",
  "about": "(Drug Design, Development and Therapy, 2024)",
  "key": {"[1]": {"conditions": "rats"}, "prostaglandin E2": {"tested_on": "prostaglandin E2", "conditions": "read-out: IC50, prostaglandin E2 inhibition; cited from earlier work"}, "Nitric oxide": {"tested_on": "Nitric oxide", "conditions": "read-out: IC50, nitric oxide inhibition; cited from earlier work"}, "HIV-1 protease": {"tested_on": "HIV-1 protease", "conditions": "read-out: IC50, HIV-1 protease activity; cited from earlier work"}, "[2]": {"experiment": "Percentage recovery of unchanged panduratin A in urine and feces", "type": "in vivo, Male Wistar rats", "conditions": "rats", "method_in_brief": "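Male Wistar rats (n=5/group, fasted 12 h) were dosed with 4.5 mg/kg i.v. (tail vein) or 45 mg/kg oral pure compound, both in 50% DMSO. Urine and feces were collected in metabolic cages at 0–24 and 24–72 h. Feces were bead-homogenised in methanol. Samples were precipitated with methanol containing glycyrrhizin as internal standard and quantified by negative-ESI triple-quadrupole LC-MS (calibration 0.98–1000 μg/L). Recovery is the amount excreted divided by the dose.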"}, "SARS-CoV-2": {"tested_on": "SARS-CoV-2", "conditions": "read-out: IC50, anti-SARS-CoV-2 activity; Vero E6 cells; cited from earlier work"}, "[3]": {"experiment": "Detection of panduratin A metabolites by QTOF LCMS in plasma, urine and feces", "type": "in vivo, Male Wistar rats", "conditions": "rats", "method_in_brief": "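Male Wistar rats (fasted 12 h) received 4.5 mg/kg test compound i.v. via the lateral tail vein in 50% DMSO. Plasma came from tail-vein blood spun at 5000 g, 10 min, 4°C. Urine and feces were collected in metabolic cages at 0–24 and 24–72 h. Samples were methanol-precipitated and run on QTOF LC-MS with a C18 column at 35 °C and a 0.1% formic acid water/acetonitrile gradient.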"}, "[4]": {"conditions": "low solubility but high permeability; cited from earlier work"}, "[5]": {"conditions": "45 mg/kg as panduratin A p.o., IC50 from ref 7"}, "[6]": {"conditions": "intravenous administration, 0–72 h"}},
  "note": "Where “and” joins values, the source holds several entries; their conditions need not be identical. Identical values can stand only once. Like-named read-outs stand apart in the source and are kept apart here.",
  "data": [
    {"smiles": "COc1cc(O)c(C(=O)[C@@H]2[C@H](CC=C(C)C)C(C)=CC[C@H]2c2ccccc2)c(O)c1", "note": "[Panduratin A]", "values": [
      {"measurement": "plasma concentration after 72 h", "setting": "[1]; 4.5 mg/kg i.v.", "value": 500, "unit": "ng/mL"},
      {"measurement": "Cmax of panduratin A relative to in vitro anti-SARS-CoV-2 IC50", "setting": "[1]; [5]", "value": "approximately 15 fold"},
      {"measurement": "minimum plasma concentration at 24 h relative to in vitro anti-SARS-CoV-2 IC50", "setting": "[1]; [5]", "value": "approximately 10 fold"},
      {"measurement": "plasma concentration after 72 h", "setting": "[1]; 45 mg/kg as panduratin A single p.o.", "value": 500, "unit": "ng/mL"},
      {"measurement": "IC50", "setting": "prostaglandin E2", "value": 19.5, "unit": "nM"},
      {"measurement": "IC50", "setting": "Nitric oxide", "value": 175, "unit": "nM"},
      {"measurement": "IC50", "setting": "HIV-1 protease", "value": 18700, "unit": "nM"},
      {"measurement": "unchanged panduratin A excreted in urine", "setting": "[2]; [6]", "value": "2 % of the administered dose"},
      {"measurement": "unchanged panduratin A excreted via feces", "setting": "[2]; [6]", "value": "25 % of the administered dose"},
      {"measurement": "unchanged panduratin A excreted in urine", "setting": "[2]; single oral administration, 0–72 h", "value": "~1 % of the administered dose"},
      {"measurement": "unchanged panduratin A excreted in feces, over the experimental groups", "setting": "[2]; summary over i.v. and oral groups", "value": "20–30 % of the administered dose and 22–60 % of the administered dose"},
      {"measurement": "IC50", "setting": "SARS-CoV-2", "value": 810, "unit": "nM"},
      {"measurement": "glucuronidation form of panduratin A", "setting": "[3]", "value": "not detected"},
      {"measurement": "metabolites in plasma or urine (QTOF LCMS)", "setting": "[3]; after i.v. 4.5 mg/kg", "value": "none of the metabolites of panduratin A were detected in plasma or urine"},
      {"measurement": "BCS class", "setting": "[4]", "value": "BCS class II"}
    ]}
  ]
}
